Experiment: Toxicity liver stage against HepG2, at 10uM
Type: cell-based
Parameters: test concentration 10 uM, cell line HepG2-A16-CD81EGFP
Conditions: human, HepG2-A16-CD81EGFP cells; read-out: INHIBITION
How it was run: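 Uninfected HepG2-A16-CD81EGFP cells, 3 × 10^3 per well, 1536-well, plated on prespotted compound at 10 μM final, parasite-free screening media added to match infected plates; puromycin 10 μM positive, DMSO 0.5% negative; run in parallel with 48 h PbLuc assay at 37 °C, 5% CO2; viability by CellTiter-Glo luminescence, normalized to controls.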

Row | Compound | cytotoxicity at 10 µM
1 | c1cc(-c2nnc([C@H]3CCN(C4CCOCC4)C3)o2)ccn1 | -61.3%
2 | COc1ccccc1CNC(=O)COc1c(C)n(C)ccc1=O | -41.4%
3 | COc1ccc(CNc2c(N3CCN(C(C)=O)CC3)c(=O)c2=O)cc1 | -2.36%
4 | Cc1cnc2c(c1NCc1cccs1)c(=O)n(C)c(=O)n2C | 0.319%
5 | COCCCNC(=O)Cc1cc(-c2ccc(Cl)cc2)on1 | -21.4%
6 | O=C1CC(NS(=O)(=O)c2ccc(Br)cc2)CN1 (stereo not given) | -0.154%
7 | O=C(NCCNc1cc(N2CCCC2)cnn1)Nc1ccccc1F | -0.367%
8 | COC[C@@H]1CN(C)C(=O)[C@@H]2CCN(Cc3ccco3)CC[C@H]12 | -6.13%
9 | COCCN1CCc2ncc(CNc3cc(N(C)C)ncn3)n2CC1 | -1.95%
10 | c1cnn(Cc2nnc3n2CCCN(c2nccs2)C3)c1 | 9.37%
11 | CC(C)CN1C(=O)CO[C@@H]2CN(C(=O)CC(F)(F)F)C[C@H]21 | -1.74%
12 | Cc1cccc(C(=O)N2CCO[C@H]3[C@H](OCCN(C)C)CC[C@@H]32)n1 | 3.31%
13 | COC(=O)C1CCN(C(=O)c2cc(Br)ccc2-n2cnnn2)CC1 | 4.67%
14 | CC(C)CN1C(=O)CC(N2CCN(c3ccc(F)cc3)CC2)C1=O (stereo not given) | 6.56%
15 | O=C(CC1Cn2ncnc2NC1=O)Nc1cccc(C(F)(F)F)c1 (stereo not given) | 6.17%
16 | CCOc1ccc(N2CCCN=C2NC(=O)c2cccc(C)c2)cc1 | 1.61%
17 | O=C(c1ccc(Cn2cc(Br)cn2)cc1)N1CCCC1 | -7.86%
18 | O=C(Cc1cccs1)NCc1ccnc(C2CCCOC2)n1 (stereo not given) | 1.2%
19 | c1cc2cc[nH]c2c(CC2CN(Cc3cscn3)C2)n1 | 13.8%
20 | COc1ccc(C2Nc3ccccc3C3=NCCCN32)cc1OC (stereo not given) | 6.05%
21 | CC1(C(=O)NCCc2ccc(F)cc2)CCOCC1 | 5.42%
22 | O=C(c1ccc(Cl)cc1)N1CCn2c(nn(-c3cccc(Cl)c3)c2=O)C1 | 5.84%

Row | Compound | cytotoxicity at 10 µM
23 | CN(C(=O)CSc1ncc[nH]1)C1CC1 | 7.97%
24 | Cc1cc(N2CCCC(c3nncn3C3CC3)C2)ncn1 (stereo not given) | -6.48%
25 | COc1ccc(Cc2noc(C3=NN(C)C(=O)CC3)n2)cc1OC | 13.3%
26 | O=C(NCC1CCN(CCc2ccccc2)C1)NCC1(O)CCC1 (stereo not given) | -0.128%
27 | O=S(=O)(NCCc1ccccc1F)N1CCOCC1 | -1.7%
28 | c1cnn(C2CN(c3nc(-c4ccncc4)nc4c3CCC4)C2)c1 | -43%
29 | Cc1cc(S(C)(=O)=O)c(C)c(S(=O)(=O)NCC2CCC2)c1 | 16.3%
30 | O=C(NCc1nc(C2CC2)no1)N1CCOC(c2cccc(F)c2)C1 (stereo not given) | -44.6%
31 | Cc1cc(CNC(=O)N2CCN(c3ccc(Cl)cn3)CC2)c(C)o1 | 13.9%
32 | Cc1nc(CNC(=O)N2CCN(c3ccc(Cl)cn3)CC2)sc1C | 3.92%
33 | CN(Cc1ccc2c(c1)OCCO2)c1ncc(S(N)(=O)=O)s1 | 0.482%
34 | CNC(=O)c1cccc(NC(=O)c2ccnc(N(C)C)c2)c1C | 4.9%
35 | Cc1nn(C)c(Cl)c1C1CCCN1C(=O)c1ccc(N(C)C)nn1 (stereo not given) | -9.01%
36 | CCn1nc(C)cc1C(=O)NCc1cc(N(C)C)nc2ccccc12 | 10.6%
37 | COC(C(=O)N1CCN(Cc2noc(C)n2)CC1)c1ccccc1 (stereo not given) | -1.8%
38 | Cc1cc(S(=O)(=O)N2CCCc3cc(Br)ccc32)sc1C(=O)O | 2.91%
39 | CCCN(CCS(C)(=O)=O)C1CCc2ccccc2C1 (stereo not given) | -5.08%
40 | COCCSCC(=O)NC1(c2cccc(Br)c2)CC1 | 13.3%
41 | CCN(CC)C(CNS(=O)(=O)c1ccc(C(N)=O)cc1)c1ccco1 (stereo not given) | -8.64%
42 | Cc1sc2nc(C(F)(F)F)nc(N3CCCN(C)CC3)c2c1C | -26.8%
43 | CN(Cc1cc(=O)c(O)co1)C1CCN(c2ccc(F)cc2)CC1 | -3.73%
44 | Cc1ccc(S(=O)(=O)n2ccc(C(=O)NCC(F)(F)F)c2)cc1 | -4.78%

Row | Compound | cytotoxicity at 10 µM
45 | Cc1nnc2n1CCN(C(=O)c1cnc(C3CC3)s1)C2 | -5.19%
46 | O=C(C[S+]([O-])Cc1cccc(F)c1)NC1CCCC1 (stereo not given) | 1.79%
47 | CC(C(=O)Nc1ncccn1)N1CCC(n2ccnc2)CC1 (stereo not given) | -8.15%
48 | Cc1[nH]ccc1C(=O)N(C)C1CC(=O)N(Cc2ccccc2)C1=O (stereo not given) | 8.76%
49 | CSCC(CCO)NC(=O)c1cccc(C)c1Cl (stereo not given) | 16.8%
50 | CCc1ccsc1C(=O)N1CCS(=O)(=O)CC1 | 5.36%
51 | COc1ccc(NC(C)c2nnnn2-c2ccccc2)cc1F (stereo not given) | 12.1%
52 | Cc1cc2n(n1)CC(CNCCc1cnn(C)c1)CN2 (stereo not given) | 5.27%
53 | Cc1cc(C)cc(C(C)NC(=O)c2ccc(CS(C)(=O)=O)o2)c1 (stereo not given) | 2.49%
54 | CN(C)C(=O)CCS(=O)(=O)Cc1cc(Cl)c2c(c1)OCCO2 | 9.15%
55 | CCNC(=O)CNS(=O)(=O)c1cc(Br)ccc1F | -55.4%
56 | CC(C)NC(=O)CC(C)NCc1ccc(F)cc1Cl (stereo not given) | -40.7%
57 | CC(=O)N1CCN(CCNc2ncc(Br)cc2C)CC1 | 2.86%
58 | COc1cccc(CN(C)C(=O)CN2CC(n3nc(C)cc3C)C2)c1 | -1.38%
59 | COCC1CN(CCc2ccc(OC)c(OC)c2)Cc2c1cnn2C (stereo not given) | -105%
60 | CCS(=O)(=O)N1CCC2(CC1)CN(c1ccsc1)C(=O)CO2 | -73.7%
61 | CN(C)C(=O)CN1CCC2(CCCN(Cc3ccoc3)C2)C1=O (stereo not given) | -103%
62 | CNC(=O)[C@@]12CCO[C@@H]1CCN(S(=O)(=O)c1cc(C)cc(C)c1)C2 | -73.5%
63 | Cc1nc(COC[C@H]2CCC[C@]23CN(CC2CC2)CCO3)cs1 | -76.9%
64 | CNC(=O)C1=NOC2(CCN(Cc3nccs3)C2)C1 (stereo not given) | -73.4%
65 | c1cc(CN2CCCN(c3ccc4cc[nH]c4n3)CC2)ccn1 | -9.98%
66 | O=C(NCC1CCN(Cc2cc3ccccc3[nH]2)C1)C1CCCCC1 (stereo not given) | 9.81%

Row | Compound | cytotoxicity at 10 µM
67 | CCCN1CCC(Cc2nc(CN3CCN(C)CC3)no2)CC1 | 1.25%
68 | Cc1cc(=O)c2ccccc2n1CC1CCN(C(C)C)C1 (stereo not given) | 4.64%
69 | COc1coc(CN2CCCC3(CCC(=O)N(C4CC4)C3)C2)cc1=O (stereo not given) | -39.9%
70 | Cc1ccc(-c2cn[nH]c2C2CCCN(c3cnccn3)C2)cc1 (stereo not given) | 73.6%
71 | CCOC(=O)CCNC(=O)N1CCOC(Cc2cccc(OC)c2)C1 (stereo not given) | -1.13%
72 | CC(NC(=O)c1ccc(=O)n(C)c1)c1ccccc1-n1cccn1 (stereo not given) | 2.68%
73 | OCCC1CN(c2ncnc3[nH]cnc23)CCN1Cc1cccs1 (stereo not given) | 12.8%
74 | CSc1nccc(N2CCC(NCCN3CCOCC3)CC2)n1 | -49.5%
75 | CCN(Cc1ccncc1)c1cc(C2CCCNC2)nc(C)n1 (stereo not given) | -5.21%
76 | Cc1cc(F)ccc1N1CCC(N2C[C@@H](C)[C@@](C)(O)C2)CC1 | 8.79%
77 | CNc1ncccc1CN1CCN2CCN(C)CC2C1 (stereo not given) | -2.46%
78 | COc1nccnc1N1CCC(C(=O)O)(n2ccc(C(C)(C)C)n2)CC1 | -4.05%
79 | CC1CCCN(CCCNC(=O)c2ccc(N(C)S(C)(=O)=O)cc2Cl)C1 (stereo not given) | -2.28%
80 | O=C(CCCn1cncn1)N1CCC2(CC1)[C@H](O)C[C@@H]2OCCO | 5.3%
81 | COc1ccc(C(=O)N2CCOC3(CNCCOC3)C2)c(OC)n1 (stereo not given) | -8.2%
82 | Cc1nccn1-c1cccc(C2CCCN(C(=O)c3cc[nH]n3)C2)n1 (stereo not given) | 0.481%
83 | COc1ccc(CNC(=O)NC(C)(C(=O)O)c2ccco2)cc1F (stereo not given) | 0.808%
84 | CCc1nnsc1C(=O)N1CCCC(n2ccnc2C(C)C)C1 (stereo not given) | -16%
85 | Cc1cnn(C2CCCN(C(=O)Cc3c(C)nn(C)c3C)C2)c1 (stereo not given) | -6.71%
86 | NC(=O)c1ccc(C(=O)N2CCCCC2Cn2cccn2)s1 (stereo not given) | 0.977%
87 | CCOCCN1CCN(Cc2nc(CC(C)C)no2)CC1 | -13%
88 | CC(Cn1cccn1)NC(=O)NCc1ccc(OC2CCCC2)nc1 (stereo not given) | -12.9%

Row | Compound | cytotoxicity at 10 µM
89 | CN1CCCc2cc(CNC(=O)c3cc[n+]([O-])cc3)ccc21 | -1.11%
90 | Cc1nc(CN(C)C2CCN(CCn3cc(C#N)cn3)C2)no1 (stereo not given) | -3.82%
91 | Cc1nc(COc2cccc(C#N)c2)no1 | -0.513%
92 | O=C(NCCc1ccc(Cl)s1)NCc1nnc2n1CCC2 | -7.15%
93 | O=C(CN1CC(n2cccn2)C1)NCCCc1ccccc1 | -9.51%
94 | COC(=O)c1ccc(N2CCN(C(=O)c3cc(C)on3)C(C)C2)cc1 (stereo not given) | -7.85%
95 | Cc1nc(C)n(CC2CCCN(CCc3ccccn3)C2)n1 (stereo not given) | -1.59%
96 | CC(C)COCC(NC(=O)c1cc[nH]n1)c1ccco1 (stereo not given) | -4.72%
97 | CC(C)NC(=O)[C@@H]1C[C@@H]2CCN(Cc3ccoc3)C[C@H]2O1 | -109%
98 | O=C(CO[C@@H]1CC[C@H]2[C@H]1OCCN2Cc1ccccn1)N1CCCC1 | -3.98%
99 | COCCN1CC[C@H]2CN(c3cc(OC)ncn3)C[C@@H]2C1=O | 10.3%
100 | COCCN1CCOCC12CCN(c1nccs1)CC2 | -102%
101 | O=C(O)CN1CCC(F)(F)C2(CCN(c3ccccc3)C2)C1 (stereo not given) | 10.7%
102 | COCCN1CCN(c2cccc(C)n2)Cc2ccc(C)nc21 | -106%
103 | c1cncc(C2CC3(CCN(c4cnccn4)CC3)c3ccccc32)c1 (stereo not given) | 11.2%
104 | O=C(N1CCCC1)N1CCC[C@]2(C[C@@H](OCc3ccncc3)CO2)C1 | 7.19%
105 | CC(C)Nc1ncnc2c1CCN(C(=O)c1ccncc1F)CC2 | 4.76%
106 | Cn1cc(CN2CC[C@@H](NS(C)(=O)=O)[C@@H]2Cc2cccnc2)cn1 | -74.4%
107 | CN(C)CCN1C[C@@H]2CN(c3ccccc3)C[C@@H]2C1=O | -94%
108 | Cn1cc(N2CC3(CCN(Cc4ccsc4)CC3)OCC2=O)cn1 | -82.8%
109 | CN(C)CC(=O)N1CCC2(CC(=O)N(c3cccc(C#N)c3)C2)C1 (stereo not given) | 3.37%
110 | COCC1CN(S(=O)(=O)Cc2ccccc2)Cc2c1cnn2C (stereo not given) | -3.61%

From ChEMBL document CHEMBL4513216, “Probing the Open Global Health Chemical Diversity Library for Multistage-Active Starting Points for Next-Generation Antimalarials” (ACS Infect Dis, 2020)
